# Screening data deposited in PubChem by Broad Institute.
# An excerpt weighted towards active compounds, which were near 2.8% of everything screened.
# DENV2 CPE: inhibitors of DENV2 cytopathic effect, primary screen, cell-based, plate reader, single concentration; DENV2-infected cells, cytopathic effect rescue; CPE inhibition, % at 9.99 µM; 350,000 tested, 1.7% active; AID 651640, 2012; in the data active = CPE inhibition above about 20%, passing the limit was not always enough; inconclusive = no clear call, values can overlap the other calls; tested in BHK-21 cells;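 also: 0% = median of neutral control wells and 100% = median of positive control wells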
# E-sel inducer: E-selectin induction in HUVECs, primary screen, imaging, HUVEC, immunofluorescence imaging, single point | P16581 | AID 686992, 2013 | 260,000 tested, 0.37% active | normalized: neutral wells 0, TNF-alpha wells 100 | activation, % at 7.58 µM;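 active = mean E-selectin-positive cell signal at least 10% of the positive control, reached in at least 60% of replicates, without over 20% cell loss; inconclusive = no rule given, readout overlaps actives, possibly toxicity-flagged; inactive = the rest, including those meeting only one limit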
# Target sequence (P16581 whole entry, looked up): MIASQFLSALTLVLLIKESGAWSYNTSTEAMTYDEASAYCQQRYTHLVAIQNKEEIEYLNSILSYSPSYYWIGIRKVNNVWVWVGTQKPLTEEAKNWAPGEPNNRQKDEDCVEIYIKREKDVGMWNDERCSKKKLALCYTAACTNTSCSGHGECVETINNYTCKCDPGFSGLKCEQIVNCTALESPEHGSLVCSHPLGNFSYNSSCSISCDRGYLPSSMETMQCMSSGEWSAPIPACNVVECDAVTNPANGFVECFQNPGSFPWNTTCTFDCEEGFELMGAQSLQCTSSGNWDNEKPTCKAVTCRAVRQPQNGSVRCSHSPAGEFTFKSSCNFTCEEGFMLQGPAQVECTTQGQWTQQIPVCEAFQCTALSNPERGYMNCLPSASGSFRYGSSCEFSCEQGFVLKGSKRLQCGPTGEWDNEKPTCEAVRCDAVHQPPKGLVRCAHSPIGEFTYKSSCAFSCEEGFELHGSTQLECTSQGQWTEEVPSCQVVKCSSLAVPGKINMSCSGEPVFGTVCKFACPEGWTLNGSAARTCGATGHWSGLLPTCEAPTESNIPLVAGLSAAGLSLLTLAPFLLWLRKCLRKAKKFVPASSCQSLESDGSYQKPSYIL
#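 Assay system: HUVEC primary endothelial cells. Input: 3,000 HUVEC seeded per well. Doses: one compound dose added by pin transfer. Read-out basis: % PE-positive cells. Benchmarks: TNF-alpha high, DMSO low. Detection: immunofluorescence imaging. Buffer or medium: EGM-2, gelatin.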
# SIRT5 block: SIRT5 desuccinylase inhibitors, primary screen, biochemical, fluorescence imaging, single point, set 5 | AID 652115, 2013 | NAD-dependent protein deacylase sirtuin-5, mitochondrial (Homo sapiens), Q9NXA8 | 330,000 tested, 1.1% active | Purified SirT5, succinyl-peptide AMC, trypsin-coupled fluorescence | inhibition, % at 15 µM; in the data active = inhibition above about 15%; inconclusive = no clear call, values can overlap the other calls
# Active calls of the source: *; ? = inconclusive; . = not tested or not shown.
SMILES,DENV2 CPE,E-sel inducer,SIRT5 block
CCc1nc2ccc(C(=O)N3CCN(CC)CC3)cc2nc1CC,-1,.,-1
O=C(NC1CCCC1)[C@H]1[C@H](CO)[C@H]2Cn3c(ccc(-c4cccnc4)c3=O)[C@@H]1N2CC1CC1,4,-1,-4
O=C(C1=C[C@@H](c2ccc(Br)cc2)C[C@@H](OCc2ccc(CO)cc2)O1)N1CCCC1,6,.,4
NC(=O)C1CCN(c2nc(-c3ccccc3F)cs2)CC1,2,2,.
COc1ccc(CC(=O)c2ccc(O)cc2O)cc1,76*,.,2
O=C(C[C@H]1C=C[C@@H](NC(=O)Nc2cc(F)ccc2F)[C@H](CO)O1)NCc1ccncn1,5,0,-4
Cc1cc(OCc2cc(C(=O)NC(C)c3c(C)nn(C)c3C)no2)cc(C)c1Cl (stereo not drawn),-6,0,18*
C[C@H](CO)N1C[C@H](C)[C@H](CN(C)C(=O)Cc2ccccc2)Oc2cc(-c3ccccc3)ccc2S1(=O)=O,-11,0,13
COc1ccc(-c2cnc3c(c2)C(=O)N([C@H](C)CO)C[C@@H](C)[C@H](CN(C)C)O3)cc1,3,0,.
C[C@H](CO)N1C[C@H](C)[C@H](CN(C)C(=O)Nc2ccc(F)cc2)Oc2ccc(NC(=O)Nc3ccc(C(F)(F)F)cc3)cc2CC1=O,13,0,2
O=C(Nc1ccc2c(c1)[C@H]1C[C@H](CC(=O)N3CCc4ccccc4C3)O[C@H](CO)[C@H]1O2)Nc1ccccc1F,3,-1,15*
COc1cccc(S(=O)(=O)Nc2ccc3c(c2)C(=O)N(C)C[C@@H](OC)[C@@H](C)CN[C@H](C)CO3)c1,22*,0,-3
C[C@H]1CN([C@@H](C)CO)C(=O)Cc2cc(NS(=O)(=O)c3ccccc3)ccc2O[C@@H]1CN(C)Cc1ccccc1,-14,0,2
C[C@@H]1CN([C@H](C)CO)C(=O)Cc2cc(NC(=O)C3CC3)ccc2O[C@@H]1CN(C)Cc1ccc2c(c1)OCO2,0,29*,-17
Cc1noc(C)c1NC(=O)N(C)C[C@H]1Oc2c(NS(C)(=O)=O)cccc2C(=O)N([C@@H](C)CO)C[C@H]1C,-3,0,-1
OC(COc1ccc(Cl)cc1Cl)Cn1ccnc1 (stereo not drawn),42*,1,1
C[C@H]1CN([C@@H](C)CO)S(=O)(=O)c2ccc(-c3ccc(F)cc3)cc2O[C@H]1CN(C)C(=O)Nc1ccc(F)cc1,.,0,.
COc1ccc(S(=O)(=O)Nc2ccc3c(c2)C(=O)N([C@@H](C)CO)C[C@H](C)[C@@H](CN(C)Cc2ccc(C(=O)O)cc2)OCCCC[C@H](C)O3)cc1,54*,0,-3
C[C@@H]1CN([C@@H](C)CO)C(=O)c2cc(C#CCN(C)C)cnc2O[C@H]1CN(C)Cc1ccc(F)cc1,-2,0,-3
CCC(=O)N1C[C@@H](C)[C@@H](OC)CN(C)C(=O)c2ccc(NC(=O)C3CC3)cc2OC[C@H]1C,8,0,-8
CSc1ccccc1C(=O)N1CCN(c2cccc(Cl)c2)CC1,0,.,1
COc1ccccc1S(=O)(=O)N(C)C[C@H]1Oc2cc(C#CCC(C)C)ccc2S(=O)(=O)N([C@H](C)CO)C[C@@H]1C,3,.,30*
COc1ccc(NC(=O)Nc2ccc3c(c2)C(=O)N([C@H](C)CO)C[C@H](C)[C@@H](CN(C)S(=O)(=O)c2ccccc2)OCCCC[C@@H](C)O3)cc1,-4,.,9
C[C@H]1CN([C@@H](C)CO)C(=O)c2cc(NC(=O)CCCN(C)C)ccc2O[C@H]1CN(C)Cc1ccc(C(F)(F)F)cc1,4,42*,-3
C=CC(=O)N(CCC)C(c1ccccc1)c1ccccc1OC (stereo not drawn),-10,0,21*
SMILES,DENV2 CPE,E-sel inducer,SIRT5 block
N#Cc1ccc(C(=O)Nc2cc(-c3ccccc3)nn2-c2ccccc2)cc1,-3,0,-1
COc1ccc(S(=O)(=O)N2CCC(C(=O)NCCC(=O)NCc3ccccn3)CC2)cc1,36*,1,-3
C[C@@H]1CN([C@@H](C)CO)C(=O)c2cc(NC(=O)CCN3CCOCC3)ccc2O[C@H]1CN(C)C(=O)Nc1cccc2ccccc12,17,-2,-2
COc1ccc(S(=O)(=O)Nc2ccc3c(c2)C(=O)N([C@H](C)CO)C[C@H](C)[C@H](CN(C)Cc2ccncc2)OCCCC[C@H](C)O3)cc1,48*,0,0
C[C@H](CO)N1C[C@H](C)[C@@H](CN(C)C(=O)Nc2ccc(C(F)(F)F)cc2)OCCCC[C@H](C)Oc2ccc(NC(=O)C3CCCCC3)cc2C1=O,87*,0,5
O=C(C[C@@H]1C=C[C@@H](NC(=O)c2ccccn2)[C@@H](CO)O1)NCc1cccc(F)c1,-4,-1,0
CCCNC(=O)Nc1ccc2c(c1)C(=O)N(C)[C@H]1CC[C@H](CC(=O)OC)O[C@@H]1CO2,-7,0,-5
CO[C@@H]1CN(C)C(=O)c2cc(NC(=O)Nc3ccc(C(F)(F)F)cc3)ccc2OC[C@@H](C)NC[C@@H]1C,-6,0,-4
COc1ccc(S(=O)(=O)N(C)C[C@H]2OCCCC[C@H](C)Oc3ccc(NS(=O)(=O)c4ccc(Cl)cc4)cc3C(=O)N([C@@H](C)CO)C[C@H]2C)cc1,14,0,17*
O=C(CCN1CCCCC1)N[C@H]1CC[C@H](CCNS(=O)(=O)c2ccc(F)cc2)O[C@H]1CO,-6,2,-1
C[C@@H]1CN([C@H](C)CO)C(=O)c2cccc(NC(=O)Nc3ccc4c(c3)OCO4)c2O[C@@H]1CN(C)C,-9,.,-4
O=C(Nc1cccc(C(F)(F)F)c1)c1cc[n+]([O-])cc1,-1,27*,1
O=C(OCC(=O)N1CCOCC1)c1cc(=O)[nH]c2ccccc12,28*,0,-4
COCC(=O)Nc1ccc2c(c1)C(=O)N(C)C[C@@H](OC)[C@H](C)CN(Cc1ccccc1)[C@@H](C)CO2,-12,0,7
CCN(CC(=O)Nc1ccc(NC(C)=O)cc1)C(=O)Cc1ccccc1F,-9,.,-1
CO[C@H]1CN(C)C(=O)c2ccc(NC(=O)NC(C)C)cc2OC[C@H](C)N(CCC(F)(F)F)C[C@H]1C,55*,0,5
C=CCNC(=S)N1CCC(C(=O)c2ccc(OC)cc2)CC1,1,.,0
C[C@H](CO)N1C[C@H](C)[C@@H](CN(C)C(=O)Nc2ccccc2)Oc2ccc(NS(=O)(=O)c3ccc(F)cc3)cc2C1=O,2,1,4
C[C@H]1CN([C@@H](C)CO)C(=O)c2cc(NC(=O)Nc3ccc4c(c3)OCO4)ccc2O[C@@H]1CN(C)S(=O)(=O)c1ccc(F)cc1,10,50*,2
O=C(CCCN1C(=O)/C(=C/c2ccc3c(c2)OCO3)SC1=S)Nc1ccc(C(=O)O)cc1,-5,0,-2
COc1ccc2c3c(n(C)c2c1)[C@@H](CO)N(C(=O)CC1CC1)CC31CCN(C(=O)C2CCC2)CC1,7,0,.
CO[C@H]1CN(C)C(=O)c2ccc(NC(=O)c3nc4ccccc4s3)cc2OC[C@@H](C)N(Cc2cncnc2)C[C@@H]1C,14,0,.
